Data set [1] deals with rCB1 (Rattus norvegicus, UniProt P20272). The data set is described as follows: Radioligand binding. Particulars: for Ki: cis photoisomer (irradiated with 366 nm UV light), rat brain membranes, 0.6 nM [3H]CP55940; for CB1 trans/cis ratio: ratio Ki(trans)/Ki(cis) at CB1.
Data set [2] deals with hCB2 (Homo sapiens, UniProt P34972). The data set is described as follows: Radioligand binding. Particulars: hCB2-HEK membranes.
The format of data set [3] is physicochemical. Particulars: for cis form at photostationary state: UV light at 366 nm, quantified by HPLC. Put shortly:
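Photostationary states measured by UV/vis spectroscopy in 10 mm path cuvettes. Cis form produced by 366 nm irradiation; trans form by 454 nm blue light. HPLC chromatograms track isomer distribution at each stationary state. Repeated switching cycles check for photofatigue. Thermal stability of the cis form followed over >3 h in buffer pH 7.4 at 37 °C.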

Data set [4] has as its target hCB1 (Homo sapiens, UniProt P21554). It is filed as cell-based. A digest of the protocol: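 CHO-K1 cells express hCB1 coupled through Gαq16, so receptor activation gives intracellular calcium mobilization. Calcium flux is monitored with calcium-5 fluorescent dye on an automated fluorescence plate reader. Antagonist apparent affinity (Ke) is derived from the functional response.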

Like-named read-outs stand apart in the source and are kept apart here.

Chain of hCB2 (P34972 whole entry): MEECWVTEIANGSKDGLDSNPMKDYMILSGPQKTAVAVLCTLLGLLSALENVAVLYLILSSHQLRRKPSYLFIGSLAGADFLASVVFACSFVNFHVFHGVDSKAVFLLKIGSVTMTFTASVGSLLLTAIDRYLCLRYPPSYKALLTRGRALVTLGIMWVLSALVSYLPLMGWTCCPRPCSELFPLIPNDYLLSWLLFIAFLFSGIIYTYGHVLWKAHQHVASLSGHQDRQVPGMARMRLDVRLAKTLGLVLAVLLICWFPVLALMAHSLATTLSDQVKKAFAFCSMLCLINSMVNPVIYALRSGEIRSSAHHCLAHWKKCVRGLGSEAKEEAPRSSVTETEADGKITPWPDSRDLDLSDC
Chain of rCB1 (P20272 whole entry): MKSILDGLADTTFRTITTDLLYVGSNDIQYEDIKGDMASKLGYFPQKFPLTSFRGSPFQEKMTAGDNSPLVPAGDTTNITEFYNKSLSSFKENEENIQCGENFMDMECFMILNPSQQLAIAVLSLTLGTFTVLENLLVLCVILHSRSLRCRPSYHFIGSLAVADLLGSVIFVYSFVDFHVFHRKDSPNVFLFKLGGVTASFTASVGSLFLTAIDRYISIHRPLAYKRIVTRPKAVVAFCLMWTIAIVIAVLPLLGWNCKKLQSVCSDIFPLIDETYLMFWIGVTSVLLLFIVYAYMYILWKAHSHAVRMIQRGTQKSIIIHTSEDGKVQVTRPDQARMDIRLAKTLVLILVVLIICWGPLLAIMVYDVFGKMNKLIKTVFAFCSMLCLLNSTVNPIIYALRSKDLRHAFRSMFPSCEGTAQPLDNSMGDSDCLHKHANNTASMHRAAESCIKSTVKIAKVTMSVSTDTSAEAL
Chain of hCB1 (P21554 whole entry): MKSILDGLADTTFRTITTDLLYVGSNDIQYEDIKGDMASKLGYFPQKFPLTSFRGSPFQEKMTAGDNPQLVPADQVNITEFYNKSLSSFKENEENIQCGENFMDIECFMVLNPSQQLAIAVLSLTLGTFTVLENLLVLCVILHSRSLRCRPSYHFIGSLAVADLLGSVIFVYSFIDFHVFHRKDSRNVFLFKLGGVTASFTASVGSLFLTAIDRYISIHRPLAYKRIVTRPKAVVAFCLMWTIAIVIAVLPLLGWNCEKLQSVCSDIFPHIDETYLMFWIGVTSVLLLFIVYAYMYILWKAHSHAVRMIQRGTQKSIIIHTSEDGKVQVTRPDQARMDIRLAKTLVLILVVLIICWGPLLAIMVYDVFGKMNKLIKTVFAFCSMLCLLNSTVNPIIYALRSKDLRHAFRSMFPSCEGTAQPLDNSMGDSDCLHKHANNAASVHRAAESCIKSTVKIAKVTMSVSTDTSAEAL

`Cc1c(C(=O)NN2CCCCC2)nn(-c2ccc(Cl)cc2Cl)c1/N=N/c1ccccc1` [9a, 1-(2,4-Dichlorophenyl)-4-methyl-5-[(E)-2-phenyldiazen-1-yl]-N-(piperidin-1-yl)-1H-pyrazole-3-carboxamide]: the Ki – broadly, a dissociation constant, usually derived from enzyme kinetics or from competition with a known ligand – in data set [1] (CB1 (Ki ± SD)) is 461 ± 337 nM. For the same compound, the CB1 trans/cis ratio in data set [1] came out at 1.0. The “[3H]CP55950 displ at 10 μM (CB2)” value is on record as 14% in data set [2] (cis photoisomer (366 nm)) and 51% in data set [2] (trans photoisomer (454 nm)).

In the case of `Cc1c(C(=O)NN2CCCCC2)nn(-c2ccc(Cl)cc2Cl)c1/N=N/c1cccc(Cl)c1Cl` [9b, 1-(2,4-Dichlorophenyl)-4-methyl-5-[(E)-2-(2,3-dichlorophenyl)diazen-1-yl]-N-(piperidin-1-yl)-1H-pyrazole-3-carboxamide], affinity in data set [1] (CB1 (Ki ± SD)) was put at a Ki of 716 ± 26 nM. Besides, the CB1 trans/cis ratio in data set [1] was found to be 0.83. The “[3H]CP55950 displ at 10 μM (CB2)” value is on record as 61% in data set [2] (cis photoisomer (366 nm)) and 81% in data set [2] (trans photoisomer (454 nm)). In data set [3], the “cis form at photostationary state” value is “approximately 50%”.

As to `Cc1c(C(=O)NN2CCCCC2)nn(-c2ccc(Cl)cc2Cl)c1/N=N/c1ccc(Cl)cc1Cl` [9c, 1-(2,4-Dichlorophenyl)-5-[(E)-2-(2,4-dichlorophenyl)diazen-1-yl]-4-methyl-N-(piperidin-1-yl)-1H-pyrazole-3-carboxamide], in data set [1] (CB1 (Ki ± SD)), the Ki is 358 ± 62 nM. Further, in data set [1], the CB1 trans/cis ratio is given as 1.11. Moreover, the “[3H]CP55950 displ at 10 μM (CB2)” value came out at 55% in data set [2] (cis photoisomer (366 nm)) and 62% in data set [2] (trans photoisomer (454 nm)). Moreover, in data set [3], the “cis form at photostationary state” value is “approximately 50%”. Besides, the “reversal in the photoconversion” value in data set [3] (after being stored in the dark for 2 h) came out at 45%.

As for `Cc1ccccc1/N=N/c1c(C)c(C(=O)NN2CCCCC2)nn1-c1ccc(Cl)cc1Cl` [9d, 1-(2,4-Dichlorophenyl)-4-methyl-5-[(1E)-2-(2-methylphenyl)diazen-1-yl]-N-(piperidin-1-yl)pyrazole-3-carboxamide], the affinity in data set [1] (CB1 (Ki ± SD)), expressed as Ki, was 384 ± 40 nM. Besides, the CB1 trans/cis ratio in data set [1] came out at 0.76. Also, the “[3H]CP55950 displ at 10 μM (CB2)” value is 45% in data set [2] (cis photoisomer (366 nm)) and 68% in data set [2] (trans photoisomer (454 nm)).

`Cc1cccc(/N=N/c2c(C)c(C(=O)NN3CCCCC3)nn2-c2ccc(Cl)cc2Cl)c1` [9e, 1-(2,4-Dichlorophenyl)-4-methyl-5-[(1E)-2-(3-methylphenyl)diazen-1-yl]-N-(piperidin-1-yl)-1H-pyrazole-3-carboxamide]: the affinity in data set [1] (CB1 (Ki ± SD)), expressed as Ki, was 679 ± 160 nM. In addition, in data set [1], the CB1 trans/cis ratio amounted to 0.60. Further, the “[3H]CP55950 displ at 10 μM (CB2)” value in data set [2] (cis photoisomer (366 nm)) is 46%; in data set [2] (trans photoisomer (454 nm)), 65%.

In the case of `Cc1c(/N=N/c2ccccc2)nn(-c2ccc(Cl)cc2Cl)c1-c1ccc(Cl)cc1` [14a, 5-(4-Chlorophenyl)-1-(2,4-dichlorophenyl)-4-methyl-3-[(E)-2-phenyldiazen-1-yl]-1H-pyrazole], the Ki in data set [1] (CB1 (Ki ± SD)) was found to be 249 ± 155 nM. Also, in data set [1], the CB1 trans/cis ratio was determined as 2.16. The “[3H]CP55950 displ at 10 μM (CB2)” value is 21% in data set [2] (cis photoisomer (366 nm)) and <10% in data set [2] (trans photoisomer (454 nm)).

Turning to `Cc1c(/N=N/c2cccc(Cl)c2Cl)nn(-c2ccc(Cl)cc2Cl)c1-c1ccc(Cl)cc1` [14b, 5-(4-Chlorophenyl)-1-(2,4-dichlorophenyl)-3-[(E)-2-(2,3-dichlorophenyl)diazen-1-yl]-4-methyl-1H-pyrazole], the Ki in data set [1] (CB1 (Ki ± SD)) amounted to 195 ± 63 nM. For the same compound, the “[3H]CP55950 displ at 10 μM (CB2)” value in data set [2] (cis photoisomer (366 nm)) is given as 60%; in data set [2] (trans photoisomer (454 nm)), 31%. Moreover, in data set [3], the “cis form at photostationary state” value is on record as “approximately 50%”.

`Cc1c(C(=O)NCc2ccc(/N=N/c3ccccc3)cc2)nn(-c2ccc(Cl)cc2Cl)c1-c1ccc(Cl)cc1` [16a, 5-(4-Chlorophenyl)-1-(2,4-dichlorophenyl)-4-methyl-N-((4-[(1E)-2-phenyldiazen-1-yl]phenyl)methyl)-1H-pyrazole-3-carboxamide] yielded a Ki in data set [1] (CB1 (Ki ± SD)) of 29 ± 2.8 nM. Moreover, the “[3H]CP55950 displ at 10 μM (CB2)” value in data set [2] (cis photoisomer (366 nm)) and in data set [2] (trans photoisomer (454 nm)) was <10% throughout. Moreover, in data set [4], the Kb was ~85.3 nM. Further, in data set [3] (buffer pH 7.4, 37 °C), the thermal stability is listed as > 3 h.

As for `Cc1c(C(=O)NCc2cccc(/N=N/c3ccccc3)c2)nn(-c2ccc(Cl)cc2Cl)c1-c1ccc(Cl)cc1` [16b, 5-(4-Chlorophenyl)-1-(2,4-dichlorophenyl)-4-methyl-N-((3-[(1E)-2-phenyldiazen-1-yl]phenyl)methyl)pyrazole-3-carboxamide], the CB1 trans/cis ratio in data set [1] was 1.23. In addition, in data set [1] (read-out: CB1 (Ki ± SD)), the Ki was 311 ± 196 nM. The figures for the “[3H]CP55950 displ at 10 μM (CB2)” value in data set [2] (cis photoisomer (366 nm)) and in data set [2] (trans photoisomer (454 nm)) were <10% and 14%, respectively.

Take `Cc1c(C(=O)NCc2ccccc2/N=N/c2ccccc2)nn(-c2ccc(Cl)cc2Cl)c1-c1ccc(Cl)cc1` [16c, 5-(4-Chlorophenyl)-1-(2,4-dichlorophenyl)-4-methyl-N-((2-[(1E)-2-phenyldiazen-1-yl]phenyl)methyl)-1H-pyrazole-3-carboxamide]: the CB1 trans/cis ratio in data set [1] stood at 1.58. Besides, the Ki in data set [1] (read-out: CB1 (Ki ± SD)) turned out to be 142 ± 28 nM. Also, the “[3H]CP55950 displ at 10 μM (CB2)” value was found to be 14% in data set [2] (cis photoisomer (366 nm)) and 46% in data set [2] (trans photoisomer (454 nm)).

With `Cc1c(C(=O)NCc2ccc(/N=N/c3ccc4c(c3)COC4)cc2)nn(-c2ccc(Cl)cc2Cl)c1-c1ccc(Cl)cc1` [16d, 5-(4-Chlorophenyl)-1-(2,4-dichlorophenyl)-N-((4-[(1E)-2-(1,3-dihydro-2-benzofuran-5-yl)diazen-1-yl]phenyl)methyl)-4-methyl-1H-pyrazole-3-carboxamide], the Ki in data set [1] (CB1 (Ki ± SD)) is 221 ± 109 nM. Further, in data set [1], the CB1 trans/cis ratio worked out at 2.72. In addition, the “[3H]CP55950 displ at 10 μM (CB2)” value in data set [2] (cis photoisomer (366 nm)) is recorded as <10%; in data set [2] (trans photoisomer (454 nm)) it was 32%.

Consider `Cc1c(C(=O)NN2CCCCC2)nn(-c2ccc(Cl)cc2Cl)c1-c1ccc(Cl)cc1` [rimonabant, reference compound], for which the “[3H]CP55950 displ at 10 μM (CB2)” value in data set [2] (reference compound, no photoisomer) was <10%.

The values above are taken from paper PMC9016771 (ACS chemical neuroscience, 2021).
